ChEMBL document CHEMBL1158763, “Cytotoxic arylnaphthalene lignans from a Vietnamese acanthaceae, Justicia patentiflora” (J Nat Prod, 2005)
Activity calls are given as the source filed them. The calls are words filed in the database; no cut-off is given here.

Experiments:
MCF7 [1] = experiment: Cytotoxicity against doxorubicin-sensitive human MCF7 cells; type: functional, cell-based
HCT-116 [2] = experiment: Cytotoxicity against human HCT116 cells; type: functional, cell-based
KB = experiment: Cytotoxicity against human KB cells; type: functional, cell-based
MCF7 [3] = experiment: Cytotoxicity against doxorubicin-resistant human MCF7 cells; type: functional, cell-based
Method in brief: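 Doxorubicin-resistant MCF-7 line derived by prolonged doxorubicin treatment of MCF-7 cells; cytotoxicity assay run per a previously published procedure.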

Mus musculus = experiment: Toxicity in mouse P388 cells implanted in CDF1 mouse assessed as induction of death at 5 mg/kg, ip administered 1 day following implantation; type: organism-based; set-up: dose 5 mg/kg, route intraperitoneal; settings: in vivo, 24 h
Method in brief: (§1)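 10^6 P388 (or P388/F 11782) murine leukemia cells implanted i.v. into CDF1 mice on day zero; single i.p. dose (2.5 or 5 mg/kg) given the day after implantation. Mice weighed twice weekly during treatment, weekly thereafter. Antitumor activity judged by increase in lifespan: ILS (%) = T/C − 100, T/C = median survival treated/control × 100.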

MCF7 [4] = experiment: Cell cycle arrest in human MCF7 cells assessed as accumulation at G0/G1 phase at 10 nM after 48 hrs; type: functional, cell-based
HCT-116 [5] = experiment: Cell cycle arrest in human HCT116 cells assessed as accumulation at G0/G1 phase at 10 nM after 48 hrs by flow cytometry; type: functional
HCT-116 [6] = experiment: Cell cycle arrest in human HCT116 cells assessed as accumulation at G2/M phase at 10 nM after 48 hrs by flow cytometry; type: functional
P388 = experiment: Antitumor activity against mouse P388 cells implanted in CDF1 mouse assessed as reduction in body weight at 2.5 mg/kg, ip administered 1 day following implantation; type: functional, organism-based; set-up: dose 2.5 mg/kg; method in brief: as §1
HCT-116 [7] = experiment: Cell cycle arrest in human HCT116 cells assessed as accumulation at S phase at 10 nM after 48 hrs by flow cytometry; type: functional

| Compound | IC50 (MCF7 [1]) [nM] | IC50 (HCT-116 [2]) [nM] | IC50 (KB) [nM] | IC50 (MCF7 [3]) [nM] | Activity (Mus musculus) | Activity (MCF7 [4]) | Activity (HCT-116 [5]) [%] | Activity (HCT-116 [6]) [%] | Activity (P388) | Activity (HCT-116 [7]) [%] |
| --- | --- | --- | --- | --- | --- | --- | --- | --- | --- | --- |
| COc1cc2c(O[C@H]3O[C@@H](C)[C@@H](OC(C)=O)[C@@H](OC(C)=O)[C@@H]3OC(C)=O)c3c(c(-c4ccc5c(c4)OCO5)c2cc1OC)C(=O)OC3 | 45 | 35 | 20 | – | – | – | – | – | – | – |
| COc1cc2c(O[C@@H]3O[C@H](CO[C@@H]4OC[C@H](OC(C)=O)[C@H](OC(C)=O)[C@H]4OC(C)=O)[C@H](OC(C)=O)[C@H](OC(C)=O)[C@H]3OC(C)=O)c3c(c(-c4ccc5c(c4)OCO5)c2cc1OC)C(=O)OC3 | 80 | 260 | 180 | 8000 | – | – | – | – | – | – |
| COc1cc2c(O[C@@H]3O[C@H](C)[C@@H](OC(C)=O)[C@H](OC(C)=O)[C@H]3OC(C)=O)c3c(c(-c4ccc5c(c4)OCO5)c2cc1OC)C(=O)OC3 | 2 | 16 | 14 | 65 | – | – | – | – | – | – |
| COc1cc2c(O[C@@H]3O[C@H](CO[C@@H]4OC[C@H](O)[C@H](O)[C@H]4O)[C@H](OC(C)=O)[C@H](OC(C)=O)[C@H]3O)c3c(c(-c4ccc5c(c4)OCO5)c2cc1OC)C(=O)OC3 [4'-O-ACETYLMANANTHOSIDE B] | 260 | 1200 | 500 | 2200 | – | – | – | – | – | – |
| COc1cc2c(O[C@H]3O[C@@H](C)[C@@H](OC(C)=O)[C@@H](O)[C@@H]3O)c3c(c(-c4ccc5c(c4)OCO5)c2cc1OC)C(=O)OC3 [4'-O-ACETYLPATENTIFLORIN B] | 12 | 30 | 24 | 100 | – | – | – | – | – | – |
| CC(=O)O[C@@]12CO[C@@H]1C[C@H](O)[C@@]1(C)C(=O)[C@H](O)C3=C(C)[C@@H](OC(=O)[C@H](O)[C@@H](NC(=O)OC(C)(C)C)c4ccccc4)C[C@@](O)([C@@H](OC(=O)c4ccccc4)[C@H]21)C3(C)C [DOCETAXEL] | 20 | 4 | 2 | – | – | – | – | – | – | – |
| COc1cc(OC)c2c(-c3ccc4c(c3)OCO4)c3c(c(OC)c2c1O)COC3=O [JUSTICINOL] | 360 | – | 300 | – | – | – | – | – | – | – |
| O=C(CC(CO)C(=O)c1ccc2c(c1)OCO2)c1ccc2c(c1)OCO2 (stereo not drawn) [JUSTIFLORINOL] | – | – | > 10000 | – | – | – | – | – | – | – |
| COc1cc2c(O[C@@H]3O[C@H](C)[C@@H](O)[C@H](O)[C@H]3O)c3c(c(-c4ccc5c(c4)OCO5)c2cc1OC)C(=O)OC3 [PATENTIFLORIN A] | 3 | 12 | 4 | 40 | Toxic | Active | 41.9 | 13.5 | inactive | 43.4 |
| COc1cc2c(O[C@H]3O[C@@H](C)[C@@H](O)[C@@H](O)[C@@H]3O)c3c(c(-c4ccc5c(c4)OCO5)c2cc1OC)C(=O)OC3 [PATENTIFLORIN B] | 300 | 250 | 6 | – | – | – | – | – | – | – |
